Measured values gathered from unrelated publications.
Each line is one published result; the experiments were not run side by side. pKi: −log10 of the molar value.
lecA: PA-I galactophilic lectin (lecA, Pseudomonas aeruginosa, UniProt Q05097)
Chymotrypsinogen A: Chymotrypsinogen A (Bos taurus, UniProt P00766)

Structure (SMILES) | target | assay | conditions | pKi
C/C(=C\C(=O)OCCCCCCCCC(=O)O)C[C@@H]1OC[C@H](C[C@@H]2O[C@H]2[C@@H](C)[C@H](C)O)[C@@H](O)[C@H]1O | Isoleucine--tRNA ligase (ileS, Escherichia coli K-12, UniProt P00956) | enzyme activity, inhibitor, absorbance | – | 9.10
[N-]=[N+]=NCCCC(=O)Nc1ccc(S[C@@H]2O[C@H](CO)[C@H](O)[C@H](O)[C@H]2O)cc1 | lecA | ligand displacement, FP | – | 5.40
OCC(F)(F)F | ADH1 (Saccharomyces cerevisiae, UniProt P00330, W55R) | enzyme activity, inhibitor | – | 1.13
c1cc2c(cc1C1CCCCC1)c1c3n2CCNC3CCC1 (stereo not shown) | Amine oxidase [flavin-containing] A (Maoa, Rattus norvegicus, UniProt P21396) | enzyme activity, inhibitor | pH 7.5 | 5.44
NC(=O)C1=CN([C@@H]2O[C@H](COP(=O)(O)OP(=O)(O)OC[C@H]3O[C@@H](n4cnc5c(N)ncnc54)[C@H](O)[C@@H]3O)[C@@H](O)[C@H]2O)C=CC1 | ADH1 (Saccharomyces cerevisiae, UniProt P00330, W83R) | enzyme activity, inhibitor | – | 4.62
CCCC[C@H](NC(=O)[C@H](CCC(N)=O)NC(=O)[C@H](CO)NC(=O)[C@H](Cc1ccccc1)NC(=O)CCCCCN)C(=O)N[C@@H](Cc1ccccc1)B(O)O | Chymotrypsinogen A | enzyme activity, inhibitor, fluorescence | – | 9.87
O=C(CCCn1cc(CN2CCN(c3cc4c(cc3F)c(=O)c(C(=O)O)cn4C3CC3)CC2)nn1)Nc1ccc(S[C@@H]2O[C@H](CO)[C@H](O)[C@H](O)[C@H]2O)cc1 | lecA | ligand displacement, FP | – | 5.52
CCCC[C@H](NC(=O)[C@H](CCC(N)=O)NC(=O)[C@H](CO)NC(=O)[C@H](Cc1ccccc1)NC(=O)CCCCCN)C(=O)N[C@@H](CCCBr)B(O)O | Chymotrypsinogen A | enzyme activity, inhibitor, fluorescence | – | 6.24
[N-]=[N+]=NCC(=O)Nc1ccc(S[C@@H]2O[C@H](CO)[C@H](O)[C@H](O)[C@H]2O)cc1 | lecA | ligand displacement, FP | – | 5.38
CCCC[C@H](NC(=O)[C@H](CCC(N)=O)NC(=O)[C@H](CO)NC(=O)[C@H](CO)NC(=O)CCCCCN)C(=O)N[C@@H](CC(C)C)B(O)O | Chymotrypsinogen A | enzyme activity, inhibitor, fluorescence | – | 6.86
O=[N+]([O-])c1ccc(O[C@@H]2O[C@H](CO)[C@H](O)[C@H](O)[C@H]2O)cc1 | lecA | ligand displacement, FP | – | 4.57
CCCC[C@H](NC(=O)[C@H](CCCCN)NC(=O)[C@H](CO)NC(=O)[C@H](CO)NC(=O)OCc1ccccc1)C(=O)N[C@@H](CCCBr)B(O)O | Chymotrypsinogen A | enzyme activity, inhibitor, fluorescence | – | 6.71
O=C(CCCCn1cc(CN2CCN(c3cc4c(cc3F)c(=O)c(C(=O)O)cn4C3CC3)CC2)nn1)Nc1ccc(S[C@@H]2O[C@H](CO)[C@H](O)[C@H](O)[C@H]2O)cc1 | lecA | ligand displacement, FP | – | 5.49
